# The source made the active and inactive calls. The calls are words filed in the database; no cut-off is given here.
# Assays:
# H9 [1] = test: Percentage of gag protein expression using H9 cells at 200 uM on 10th day; format: functional, Homo sapiens
# Method in brief: (§1)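 H9 cells (105) were infected with HIV-1 (500 virus particles per cell) and cultured without or with drug at the stated concentration. On days 7, 10 and 12, the percentage of cells expressing HIV-1 p24 gag protein was scored by indirect immunofluorescence with murine monoclonal antibody M26.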
# H9 (Homo sapiens) [2] = test: Percentage of gag protein expression using H9 cells at 0 uM on 10th day
# H9 [3] = test: Percentage of gag protein expression using H9 cells at 50 uM on 7th day; format: functional, Homo sapiens; method in brief: as §1
# H9 [4] = test: Percentage of gag protein expression using H9 cells at 200 uM on 7th day; format: functional, Homo sapiens; method in brief: as §1
# H9 [5] = test: Percentage of gag protein expression using H9 cells at 20 uM on 7th day; format: functional, Homo sapiens; method in brief: as §1
# H9 [6] = test: Percentage of gag protein expression using H9 cells at 5 uM on 7th day; format: functional, Homo sapiens; method in brief: as §1
# H9 [7] = test: Percentage of gag protein expression using H9 cells at 50 uM on 12th day; format: functional, Homo sapiens; method in brief: as §1
# H9 [8] = test: Percentage of gag protein expression using H9 cells at 100 uM on 10th day; format: functional, Homo sapiens; method in brief: as §1
# H9 [9] = test: Percentage of gag protein expression using H9 cells at 5 uM on 12th day; format: functional, Homo sapiens; method in brief: as §1
# H9 [10] = test: Percentage of gag protein expression using H9 cells at 0 uM on 7th day; format: functional, Homo sapiens; method in brief: as §1
# [11] = test system: Human immunodeficiency virus 1; test: Ability to protect CD4+ ATH8 cells from cytopathogenic effects of HIV-1; No effect; format: functional, organism-based; conditions: ATH-8
# H9 [12] = test: Percentage of gag protein expression using H9 cells at 100 uM on 12th day; format: functional, Homo sapiens; method in brief: as §1
# H9 [13] = test: Percentage of gag protein expression using H9 cells at 100 uM on 7th day; format: functional, Homo sapiens; method in brief: as §1
# H9 [14] = test: Percentage of gag protein expression using H9 cells at 200 uM on 12th day; format: functional, Homo sapiens; method in brief: as §1
# H9 [15] = test: Percentage of gag protein expression using H9 cells at 20 uM on 10th day; format: functional, Homo sapiens; method in brief: as §1
# H9 [16] = test: Percentage of gag protein expression using H9 cells at 5 uM on 10th day; format: functional, Homo sapiens; method in brief: as §1
# H9 [17] = test: Percentage of gag protein expression using H9 cells at 50 uM on 10th day; format: functional, Homo sapiens; method in brief: as §1
# H9 [18] = test: Percentage of gag protein expression using H9 cells at 20 uM on 12th day; format: functional, Homo sapiens; method in brief: as §1
# H9 (Homo sapiens) [19] = test: Percentage of gag protein expression using H9 cells at 0 uM on 12th day
# [20] = test system: Human immunodeficiency virus 1; test: Ability to protect CD4+ ATH8 cells from cytopathogenic effect of HIV-1; Active; format: functional, organism-based; conditions: ATH-8
# [21] = test system: Human immunodeficiency virus 1; test: Ability to protect CD4+ ATH8 cells from cytopathogenic effects of HIV-1; Inactive; format: functional, organism-based; conditions: ATH-8
Structure (SMILES),Expression (H9 [1]) [%],Expression (H9 (Homo sapiens) [2]) [%],Expression (H9 [3]) [%],Expression (H9 [4]) [%],Expression (H9 [5]) [%],Expression (H9 [6]) [%],Expression (H9 [7]) [%],Expression (H9 [8]) [%],Expression (H9 [9]) [%],Expression (H9 [10]) [%],Expression (H9 [12]) [%],Expression (H9 [13]) [%],Expression (H9 [14]) [%],Expression (H9 [15]) [%],Expression (H9 [16]) [%],Expression (H9 [17]) [%],Expression (H9 [18]) [%],Expression (H9 (Homo sapiens) [19]) [%],Activity [20],further results
Nc1ncnc2c1ncn2[C@H]1CC[C@@H](CO)O1,0,70,0,0,1,48,2,0,86,79,0,0,0,0,48,0,8,84,–,Activity [11]: inactive
OCC1CC(F)C(n2cnc3c(O)ncnc32)O1 (stereo unspecified),10,71,23,7,58,54,57,12,61,76,53,34,60,52,82,24,61,74,Active,–
O=c1[nH]cnc2c1ncn2[C@H]1CC[C@@H](CO)O1 [DIDANOSINE],0,73,0,0,9,73,3,0,74,76,0,0,0,30,53,0,48,83,Active,–
Nc1ncnc2c1ncn2[C@@H]1O[C@H](CO)C[C@H]1F,–,–,–,–,–,–,–,–,–,–,–,–,–,–,–,–,–,–,–,Activity [21]: inactive
Nc1ncnc2c1ncn2[C@@H]1O[C@H](CO)C[C@@H]1F [LODENOSINE],0,71,18,0,61,58,19,34,66,79,50,10,0,37,73,20,53,79,–,–

# From ChEMBL document CHEMBL1124730, “Acid-stable 2'-fluoro purine dideoxynucleosides as active agents against HIV” (1990)
